Experimental data as given in PubChem BioAssay AID602138 (Broad Institute, 2011).
Activity calls are given as the source filed them. The rule behind the calls is not given here.

Assay: HDL-directed efflux in C384S receptor cells – cell-based, ldlA CHO, [3H]cholesterol, dry powder, mechanism study for SR-BI HDL uptake inhibitor project, dose response (AID 602138)
Conditions: ldlA CHO cells mSR-BI C384S, [3H]cholesterol efflux to HDL; at 25 µM (top of the series)
Procedure, shortened: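 Dosing: compound in assay medium with 0.5% DMSO / System: Cys384S SR-BI mutant ldlA CHO cells / Measured by: scintillation counting, medium and lysate / Times: 1 h compound pre-exposure at 37 °C, 2 h efflux / Probe or stimulus: HDL, 100 µg/mL final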

C[C@H](C(=O)NC1CCCC1)N(C(=O)Cn1nnc(-c2ccc3c(c2)OCO3)n1)C1CCCCC1
efflux, lower = inhibition: 5.73% (active)

COCC(=O)N1CCc2cc(-c3csc(NC(=O)c4cc(OC)cc(OC)c4)n3)ccc21
efflux, lower = inhibition: 6.26% (active)
